# Assay outcomes: PubChem BioAssay, several laboratories
# In the library only some 5.1% were active in any assay of this set; here they are far more common.
# STAT1 inh: STAT1 signaling inhibitors, primary screen, cell-based, HTS, luciferase reporter; NIH 3T3 STAT1-luciferase reporter, IFN-gamma, luminescence; inhibition, % at 5.5 µM; hit rate 0.35% among 200,000;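 active = inhibition above a set limit, the mean inhibition across all tested compounds plus 3 SD, cut at about 34% in these data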;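 note: 0% = IFN-gamma with DMSO and 100% = IFN-gamma with 300 µM nifuroxazide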
# NF-kB expr up: activators of NF-kB expression in neurons, primary screen, cell-based, HTS; human neuronal cells, NF-kB reporter expression; stronger effect = higher value; fold change at 12.5 µM; hit rate 1.6% among 190,000; AID 1239, 2008; in the data active = fold change above about 3.3
# STAT3 act: IL-6 driven STAT3 reporter potentiators, primary screen, U3A cells, luciferase, luminescence, MLSCN library; AID 871, 2007; hit rate 0.91% among 190,000; IL-6 STAT3-luciferase reporter; 100% = signal with IL-6 EC80 alone; activation (% of control), % at 5.6 µM;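 active = activation above the screen-wide mean of compound activation plus 3 SD, cut at about 130% in these data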;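 note: 0% = background luminescence of wells with medium and substrate only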
#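 System – human U3A cells carrying STAT3-luciferase construct · Probe or stimulus – Interleukin-6, 33 ng/mL · Schedule – compound 1 h, then IL-6 6 h at 37 °C · Signal – luminescence from STAT3-driven luciferase reporter · Evaluation – percent of IL-6-only median luminescence · Benchmarks – IL-6-only high control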
# STAT3 inh: IL-6 driven STAT3 reporter inhibitors, primary screen, U3A cells, luciferase, luminescence, MLSCN library | IL-6 STAT3-luciferase reporter; host cell line lacks STAT1 | inhibition, % at 5.5 µM | hit rate 0.89% among 190,000 | AID 862, 2007;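 active = inhibition above the mean inhibition across all screened compounds plus 3 SD, cut at about 44% in these data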;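 note: 0% = DMSO only wells and 100% = 100 µM nifuroxazide control wells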
# STAT1 activator: STAT1 signaling activators, primary screen, cell-based, HTS, luciferase reporter. activation (% of control), % at 5.5 µM. hit rate 2.6% among 200,000. NIH 3T3 STAT1-luciferase reporter, IFN-gamma, luminescence; 100% = IFN-gamma alone, no compound;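 active = activation above the screen-wide mean activation plus 3 SD, cut at about 130% in these data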;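 note: raw ratio to IFN-gamma control signal so 100% means no change and 0% no light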
# APP 5'UTR act: activators of APP 5'UTR luciferase reporter, primary screen, SH-SY5Y cells. SH-SY5Y APP 5'UTR luciferase reporter, luminescence; zero percent = DMSO vehicle wells. activation, % at 2 µM. hit rate 1% among 190,000;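 active = activation above a set limit, based on mean plus 3 SD of controls, cut at about 140% in these data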
# Active calls of the source: *; x = not tested or not shown.
SMILES,STAT1 inh,NF-kB expr up,STAT3 act,STAT3 inh,STAT1 activator,APP 5'UTR act
Cc1ccc2oc(-c3ccc(NC(=O)c4cccnc4)cc3)nc2c1,-48,1.7,89,16,144*,225*
CC(C)(C)N=Cc1cc(-c2ccccc2)sc1O,-45,3.3,100,0,138*,x
O=C(COC(=O)CNC(=O)c1ccco1)NCc1ccc(F)cc1,13,1.2,115,-17,88,-18
CN(C)S(=O)(=O)N1CCN(c2ccc([N+](=O)[O-])c(N3CCOCC3)c2)CC1,-2,1.2,136*,-44,100,6
CN1C(=O)C(Cl)(Cl)C(=O)c2ccccc21,3,0.71,104,1,97,2
O=C1N2CCCc3cccc(c32)C12Nc1ccccc1S2 (configuration not stated),1,0.84,135*,-35,99,-4
COc1ccc(Oc2cc(C(F)(F)F)nc(N(C)C)n2)cc1,-9,1,92,14,105,9
COc1ccccc1NC(=O)COc1ccc(CO)cc1Cl,-35,1.9,94,10,133*,66
COCCNC(=O)C1CC(c2ccc([N+](=O)[O-])cc2)=NO1 (configuration not stated),-3,1.3,99,8,103,-10
Cc1cc2nc(-c3ccc(SCC(=O)Nc4ccc5c(c4)OCCO5)nc3)[nH]c2cc1C,0,1.4,101,10,100,180*
CC12COC3(C(=O)Nc4ccc5ccccc5c4)CC1CCC32C (configuration not stated),-52,1,129,-29,144*,49
O=C1CCOc2cc(OCc3ccccc3)ccc21,-21,6.3*,85,20,134*,118
COc1ccc(-c2cc(-c3ccc(C)cc3)nc(SCc3nnc(-c4ccccc4)o3)c2C#N)cc1OC,2,1,103,-6,98,8
C#CC(=O)N(c1cccc(OC)c1)C(C(=O)NC1CCCC1)c1cccs1 (configuration not stated),43*,0.14,14,110*,61,-19
COc1cc(SC)ccc1C(=O)Nc1ccccc1C#N,-26,1.9,133*,-38,124,-6
Cc1cc(C(=O)CSc2nc3ccccc3o2)c(C)n1CC1CCCO1 (configuration not stated),-32,0.78,71,36,142*,47
CCCn1c(SCc2nc3ccccc3s2)n[nH]c1=O,-36,2.1,124,-18,134*,119
O=C1c2ccccc2C(=O)N1OCc1cccc(Cl)c1,-1,1.1,91,16,101,4
CN(C)c1ccc(N=Cc2ccco2)cc1,-55,0.87,112,-10,150*,153*
COc1ccc(/C=C/C(=O)c2ccc3c(c2)OCO3)c(OC)c1,-33,3.2,98,7,129*,152*
Fc1ccc(Cn2ccc(-c3cnc(-c4ccccc4)s3)n2)cc1,-34,2.6,85,24,131*,18
Cc1cc(OCC(=O)Nc2ccc3c(c2)OCCO3)cc(C)c1Cl,4,1,95,4,96,-1
CCOc1ccc(C2=NNC(c3cccs3)=Nc3ccc(OC)cc32)cc1,2,6.4*,106,-3,100,8
COC(=O)CCC(=O)COc1ccc(OC)cc1C#N,-33,1.6,113,-12,130*,47
Cc1ccc(C)n1-n1c(C)nc2sc(-c3ccccc3)cc2c1=O,-31,2,80,27,128,79
SMILES,STAT1 inh,NF-kB expr up,STAT3 act,STAT3 inh,STAT1 activator,APP 5'UTR act
O=[N+]([O-])c1ccc2c(c1)[nH]c(=S)n2-c1ccccc1,0,0.97,93,13,99,-5
CCN(CC)c1ccc(C=C2C(=O)OC3(CCCCC3)OC2=O)cc1,-2,1.2,102,9,101,-19
O=C(Nc1ccccc1)N1CCCC2CCCCC21 (configuration not stated),-35,2,101,3,131*,32
COc1ccc(-c2ccc(SC)nn2)cc1,59*,x,30,84*,46,114
CC(C)N(Cc1nccn1C)C(=O)CCc1nnc(CCCc2ccccc2)o1,-40,2.7,112,-8,137*,44
COc1cc(/C=N/Nc2nc3ccccc3s2)ccc1OC(=O)c1ccccc1F,-4,12*,119,-27,106,173*
O=C/C(=C\Nc1ccc(Br)cc1)c1nc2ccccc2o1,0,0.96,94,11,99,14
CCOc1ccc(S(=O)(=O)NCc2ccccn2)cc1,0,0.96,97,9,100,27
COc1ccccc1-c1noc(-c2ccco2)n1,-42,2.6,101,2,131*,118
Cc1ccc(S(=O)(=O)CC(=O)N(C)C)cc1,-4,1.1,104,-1,104,32
CCC(C)[C@H](N)c1cn([C@@H](CCCCN)C(=O)N2CCNCC2)nn1 (some centres not stated),-4,0.87,x,x,105,15
CCc1cc2c(=O)n(-c3ccccc3)cnc2s1,-17,1.7,97,7,114,x
O=C(CSc1ncnc2ccccc12)c1cccs1,-20,4.6*,97,8,119,139*
COc1cc(OC)c(C(=O)OC(C)C(=O)Nc2cccc(C(F)(F)F)c2)cc1OC (configuration not stated),-1,0.92,100,2,101,-1
O=C(CSc1cccc[n+]1[O-])Nc1ccc2c(c1)OCO2,-4,1.2,97,6,103,7
Cc1ccccc1NC(=O)C1Cc2ccccc2C(=O)O1 (configuration not stated),-9,3.3*,84,23,108,-1
CNC(=O)/C(C#N)=C/c1ccc(-c2ccc(Cl)cc2)o1,-44,1.9,94,10,142*,58
COc1cc(C(=O)Oc2ccccc2/C=N/NC(=O)c2ccc(Cl)cc2)cc(OC)c1OC,-35,1.7,106,-10,131*,-40
O=C(Cc1ccc(Cl)cc1Cl)Nc1cccc(S(=O)(=O)Nc2ccccc2F)c1,2,1.2,97,3,98,-10
CCc1cccc(C)c1NC(=S)N(Cc1cccnc1)Cc1ccco1,2,1.3,102,6,98,-6
Cn1c(=N)n(CC(=O)c2cccs2)c2ccccc21,-36,3.9*,137*,-36,134*,160*
Cc1ccccc1Nc1nnc(SCC(=O)NC2CCCc3ccccc32)s1 (configuration not stated),-48,0.73,107,-13,144*,7
CCOC(=O)c1c(C)nc2cc(C)cc(C)n12,-12,0.98,91,20,109,12
